IC50 and inhibition data for 41 compounds are collected here from ChEMBL document CHEMBL3414458, “Discovery of novel 2,5-dioxoimidazolidine-based P2X(7) receptor antagonists as constrained analogues of KN62” (J Med Chem, 2015).

The structures appear in SMILES notation.

The target in assay [1] is T1, P2X purinoceptor 7 (Homo sapiens, UniProt Q99572).
T1 sequence (Q99572 whole entry): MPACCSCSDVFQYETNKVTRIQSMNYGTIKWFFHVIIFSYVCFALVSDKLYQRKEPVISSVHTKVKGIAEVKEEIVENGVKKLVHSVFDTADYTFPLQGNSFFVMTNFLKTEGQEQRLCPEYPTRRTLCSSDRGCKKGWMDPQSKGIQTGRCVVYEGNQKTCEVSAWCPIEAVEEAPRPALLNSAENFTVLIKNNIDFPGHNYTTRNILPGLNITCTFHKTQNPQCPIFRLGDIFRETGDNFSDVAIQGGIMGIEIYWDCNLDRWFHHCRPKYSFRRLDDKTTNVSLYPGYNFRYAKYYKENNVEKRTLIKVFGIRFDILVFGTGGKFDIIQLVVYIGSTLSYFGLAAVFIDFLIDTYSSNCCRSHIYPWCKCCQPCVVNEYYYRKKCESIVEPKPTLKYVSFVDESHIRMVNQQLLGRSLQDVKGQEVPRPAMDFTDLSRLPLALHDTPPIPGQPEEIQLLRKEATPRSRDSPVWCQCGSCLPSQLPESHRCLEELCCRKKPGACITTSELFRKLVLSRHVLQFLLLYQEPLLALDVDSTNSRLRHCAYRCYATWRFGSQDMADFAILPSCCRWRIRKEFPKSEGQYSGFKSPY
The assay can be described thus: Antagonist activity at recombinant human P2X7 receptor expressed in HEK293 cells assessed as inhibition of BzATP-induced intracellular ethidium bromide uptake after 2 hrs by fluorescence assay. It counts as cell-based. In a few lines:
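Human HEK293 cells stably expressing recombinant human P2X7; ethidium accumulation stimulated by BzATP was measured.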

In assay [2] the target is T1, P2X purinoceptor 7. The assay can be described thus: Antagonist activity at P2X7 receptor in LPS/IFN-gamma-differentiated human THP1 cells assessed as inhibition of BzATP-induced IL-1beta release preincubated for 30 mins followed by BzATP induction measured after 30 mins by ELISA. It counts as cell-based, THP-1. In a few lines:
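Human THP-1 monocytes, LPS-primed, stimulated with BzATP; IL-1β release measured by ELISA. Active compounds were screened at 1 µM, and full concentration-response curves were run to obtain IC50.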
In general terms: ELISA stands for enzyme-linked immunosorbent assay.

Assay [3] has as its target T2, P2X purinoceptor 7 (Homo sapiens) (UniProt Q99572).
T2 sequence (whole entry): T1 sequence (Q99572 whole entry)
Description: Antagonist activity at P2X7 receptor in LPS/IFN-gamma-differentiated human THP1 cells assessed as inhibition of BzATP-induced IL-1beta release at 1 uM preincubated for 30 mins followed by BzATP induction measured after 30 mins by ELISA relative to control. It counts as cell-based. Particulars: THP-1. Summed up: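 LPS-primed THP-1 human monocytes were stimulated with BzATP, and IL-1β release was measured by ELISA. Test compound was given at a single concentration of 1 µM, and results are expressed as percent inhibition of BzATP-induced IL-1β release.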

Usually IC50 stands for the concentration needed to halve the response being measured. What is called inhibition is the share of the control response that was lost under treatment.

Regarding `O=C1NC(=O)N(CCC2CCN(Cc3ccccc3)CC2)C1Cc1ccc(OS(=O)(=O)c2cccc3cnccc23)cc1` (racemic), the half-inhibitory concentration (IC50) at P2X purinoceptor 7 [1] stood at 5730 nM. On to `O=C1NC(=O)N(C2CCN(C(=O)c3ccc(Cl)cc3)CC2)C1Cc1ccc(OS(=O)(=O)c2cccc3cnccc23)cc1` (racemic), for which the half-inhibitory concentration (IC50) was determined as 133 nM at P2X purinoceptor 7 [1] and 192 nM on P2X purinoceptor 7 [2].

Take `O=C1NC(=O)N(Cc2cccc3cnccc23)C1Cc1ccc(OS(=O)(=O)c2cccc3cnccc23)cc1` (racemic): the inhibition in assay [3] was determined as 38%. The IC50 on P2X purinoceptor 7 [1] worked out at 3820 nM.

As for `O=C1NC(=O)N(C2CCN(Cc3ccccc3)CC2)C1Cc1ccc(OS(=O)(=O)c2cccc3cnccc23)cc1` (racemic), at P2X purinoceptor 7 [1], the IC50 is 1620 nM.

Consider `O=C1NC(=O)N(C2CCN(CC34CC5CC(CC(C5)C3)C4)CC2)C1Cc1ccc(OS(=O)(=O)c2cccc3cnccc23)cc1` (racemic), for which the inhibition in assay [3] was 49%. Further, the half-inhibitory concentration (IC50) at P2X purinoceptor 7 [1] is 2290 nM. The corresponding values for `CC(C)CC(=O)N1CCC(N2C(=O)NC(=O)C2Cc2ccc(OS(=O)(=O)c3cccc4cnccc34)cc2)CC1` (racemic) are 45% and 4880 nM. Turning to `CN([C@@H](Cc1ccc(OS(=O)(=O)c2cccc3cnccc23)cc1)C(=O)N1CCN(c2ccccc2)CC1)S(=O)(=O)c1cccc2cnccc12`, the IC50 at P2X purinoceptor 7 [2] turned out to be 143 nM. For the compound `CC12CC3CC(C)(C1)CC(C(=O)N1CCC(N4C(=O)NC(=O)C4Cc4ccc(OS(=O)(=O)c5cccc6cnccc56)cc4)CC1)(C3)C2` (racemic), the IC50 was 99 nM at P2X purinoceptor 7 [1] and 81 nM on P2X purinoceptor 7 [2]. As for `CCN1C(=O)C(Cc2ccc(OS(=O)(=O)c3cccc4cnccc34)cc2)N(C2CCN(C(=O)c3ccc(Cl)c(C(F)(F)F)c3)CC2)C1=O` (racemic), the IC50 at P2X purinoceptor 7 [1] came out at 847 nM. `O=C1C(Cc2ccc(OS(=O)(=O)c3cccc4cnccc34)cc2)N(CC2CCN(Cc3ccccc3)CC2)C(=O)N1Cc1cccc2cnccc12` (racemic): in assay [3], the inhibition was found to be 42%. Besides, the IC50 on P2X purinoceptor 7 [1] was 8960 nM.

As for `O=C1NC(=O)N(C2CCN(C(=O)c3ccccc3)CC2)C1Cc1ccc(OS(=O)(=O)c2cccc3cnccc23)cc1` (racemic), the inhibition in assay [3] was found to be 60%. Moreover, the concentration for half-maximal inhibition (IC50) at P2X purinoceptor 7 [1] stood at 574 nM. On to `O=C1NC(=O)N(C2CCN(C(=O)CC3CC4CCC3C4)CC2)C1Cc1ccc(OS(=O)(=O)c2cccc3cnccc23)cc1` (racemic), for which the inhibition in assay [3] is more than 95%. Besides, the IC50 is 109 nM at P2X purinoceptor 7 [1] and 29 nM at P2X purinoceptor 7 [2].

Take `CC(C)(C)OC(=O)N1CCC(CN2C(=O)NC(=O)C2Cc2ccc(OS(=O)(=O)c3cccc4cnccc34)cc2)CC1` (racemic): the inhibition in assay [3] came to 60%. In addition, the half-inhibitory concentration (IC50) on P2X purinoceptor 7 [1] turned out to be 885 nM. As to `O=C1NC(=O)N(C2CCN(C(=O)C34CC5CC(CC(Br)(C5)C3)C4)CC2)C1Cc1ccc(OS(=O)(=O)c2cccc3cnccc23)cc1` (racemic), in assay [3], the inhibition was more than 95%. For the same compound, the IC50 amounted to 30 nM on P2X purinoceptor 7 [1] and 27 nM at P2X purinoceptor 7 [2]. Take `CCC(=O)N1CCC(N2C(=O)NC(=O)C2Cc2ccc(OS(=O)(=O)c3cccc4cnccc34)cc2)CC1` (racemic): in assay [3], the inhibition came to 48%. Further, the IC50 on P2X purinoceptor 7 [1] was 11700 nM. For `O=C1NC(=O)N(C2CCN(C(=O)c3ccc(Cl)cc3F)CC2)C1Cc1ccc(OS(=O)(=O)c2cccc3cnccc23)cc1` (racemic), the IC50 stood at 423 nM at P2X purinoceptor 7 [1] and 253 nM on P2X purinoceptor 7 [2].

With `O=C1NC(=O)N(C2CCN(C(=O)C34CC5CC(CC(C5)C3)C4)CC2)C1Cc1ccc(OS(=O)(=O)c2cccc3cnccc23)cc1` (racemic), the half-maximal inhibitory concentration (IC50) is 23 nM on P2X purinoceptor 7 [1] and 14 nM at P2X purinoceptor 7 [2]. For `CC(C)(C)C(=O)N1CCC(N2C(=O)NC(=O)C2Cc2ccc(OS(=O)(=O)c3cccc4cnccc34)cc2)CC1` (racemic), the inhibition in assay [3] is 49%. On P2X purinoceptor 7 [1], the IC50 was 5650 nM. Take `O=C1N[C@@H](Cc2ccc(OS(=O)(=O)c3cccc4cnccc34)cc2)C(=O)N1Cc1cccc2cnccc12`: the inhibition in assay [3] came to 52%. In addition, at P2X purinoceptor 7 [1], the IC50 turned out to be 12200 nM. Regarding `CC(C)N1C(=O)C(Cc2ccc(OS(=O)(=O)c3cccc4cnccc34)cc2)N(C2CCN(C(=O)c3ccc(Cl)c(C(F)(F)F)c3)CC2)C1=O` (racemic), at P2X purinoceptor 7 [1], the 50% inhibitory concentration (IC50) was 3240 nM. As to `O=C1NC(=O)N(C2CCN(C(=O)c3ccc(Cl)c(Cl)c3)CC2)C1Cc1ccc(OS(=O)(=O)c2cccc3cnccc23)cc1` (racemic), the IC50 at P2X purinoceptor 7 [1] worked out at 73 nM; at P2X purinoceptor 7 [2] it was 72 nM. As to `CN1C(=O)C(Cc2ccc(OS(=O)(=O)c3cccc4cnccc34)cc2)N(C2CCN(C(=O)c3ccc(Cl)c(C(F)(F)F)c3)CC2)C1=O` (racemic), the IC50 at P2X purinoceptor 7 [1] worked out at 542 nM. As to `CC(C)(C)OC(=O)N1CCC(N2C(=O)NC(=O)C2Cc2ccc(OS(=O)(=O)c3cccc4cnccc34)cc2)CC1` (racemic), the inhibition in assay [3] is 59%. Moreover, at P2X purinoceptor 7 [1], the IC50 came to 355 nM.

For `O=C1NC(=O)N(C2CCN(C(=O)c3ccc(F)cc3)CC2)C1Cc1ccc(OS(=O)(=O)c2cccc3cnccc23)cc1` (racemic), the half-maximal inhibitory concentration (IC50) on P2X purinoceptor 7 [1] worked out at 913 nM. On to `CC(C)(C)OC(=O)N1CCC(CN2C(=O)N(Cc3cccc4cnccc34)C(=O)C2Cc2ccc(OS(=O)(=O)c3cccc4cnccc34)cc2)CC1` (racemic), for which, in assay [3], the inhibition stood at 44%. Moreover, the concentration for half-maximal inhibition (IC50) at P2X purinoceptor 7 [1] came to 1970 nM. With `O=C1NC(=O)N(C2CCN(C(=O)c3cccc(Cl)c3)CC2)C1Cc1ccc(OS(=O)(=O)c2cccc3cnccc23)cc1` (racemic), the concentration for half-maximal inhibition (IC50) on P2X purinoceptor 7 [1] is 220 nM; at P2X purinoceptor 7 [2], 313 nM. As to `O=C1NC(=O)N(C2CCN(C(=O)c3ccc(Cl)c(C(F)(F)F)c3)CC2)C1Cc1ccc(OS(=O)(=O)c2cccc3cnccc23)cc1` (single isomer, unassigned; (-)), the IC50 at P2X purinoceptor 7 [1] amounted to 54 nM; at P2X purinoceptor 7 [2], 9 nM. As to `COc1ccc(C(=O)N2CCC(N3C(=O)NC(=O)C3Cc3ccc(OS(=O)(=O)c4cccc5cnccc45)cc3)CC2)cc1OC` (racemic), the inhibition in assay [3] came out at 52%. Further, at P2X purinoceptor 7 [1], the IC50 came out at 3760 nM. The like results for `O=C1NC(=O)N(CCC2CCN(C(=O)c3ccccc3)CC2)C1Cc1ccc(OS(=O)(=O)c2cccc3cnccc23)cc1` (racemic) were, in that order, 33% and 4990 nM. The like results for `CC(C)(C)OC(=O)N1CCC(CCN2C(=O)NC(=O)C2Cc2ccc(OS(=O)(=O)c3cccc4cnccc34)cc2)CC1` (racemic) were, in that order, 54% and 1010 nM. The like results for `O=C1NC(=O)N(C2CCN(C(=O)c3ccccc3Cl)CC2)C1Cc1ccc(OS(=O)(=O)c2cccc3cnccc23)cc1` (racemic) were, in that order, 68% and 666 nM. In the case of `CC(C)C(=O)N1CCC(N2C(=O)NC(=O)C2Cc2ccc(OS(=O)(=O)c3cccc4cnccc34)cc2)CC1` (racemic), the inhibition in assay [3] stood at 33%. Besides, on P2X purinoceptor 7 [1], the IC50 was found to be 7220 nM.

For `O=C1NC(=O)N(CC2CCN(C(=O)c3ccccc3)CC2)C1Cc1ccc(OS(=O)(=O)c2cccc3cnccc23)cc1` (racemic), in assay [3], the inhibition turned out to be 59%. Moreover, on P2X purinoceptor 7 [1], the 50% inhibitory concentration (IC50) turned out to be 789 nM. Regarding `O=C1NC(=O)N(CC2CCN(Cc3ccccc3)CC2)C1Cc1ccc(OS(=O)(=O)c2cccc3cnccc23)cc1` (racemic), the inhibition in assay [3] was determined as 52%. For the same compound, the 50% inhibitory concentration (IC50) on P2X purinoceptor 7 [1] stood at 1820 nM. The like results for `CC(C)(C)OC(=O)N1CCC(CN2C(=O)N[C@@H](Cc3ccc(OS(=O)(=O)c4cccc5cnccc45)cc3)C2=O)CC1` were, in that order, 45% and 7720 nM.

`O=C1NC(=O)N(C2CCN(C(=O)c3ccc(Cl)c(C(F)(F)F)c3)CC2)C1Cc1ccc(OS(=O)(=O)c2cccc3cnccc23)cc1` (stereo in doubt; (+)-21w): the IC50 at P2X purinoceptor 7 [1] worked out at 168 nM; at P2X purinoceptor 7 [2], 98 nM. For the compound `CCCC(=O)N1CCC(N2C(=O)NC(=O)C2Cc2ccc(OS(=O)(=O)c3cccc4cnccc34)cc2)CC1` (racemic), the inhibition in assay [3] was 37%. Besides, the half-maximal inhibitory concentration (IC50) on P2X purinoceptor 7 [1] is 8770 nM. For the compound `CCCN1C(=O)C(Cc2ccc(OS(=O)(=O)c3cccc4cnccc34)cc2)N(C2CCN(C(=O)c3ccc(Cl)c(C(F)(F)F)c3)CC2)C1=O` (racemic), at P2X purinoceptor 7 [1], the IC50 was 1670 nM. On to `O=C1NC(=O)N(C2CCN(C(=O)c3ccc(F)c(F)c3)CC2)C1Cc1ccc(OS(=O)(=O)c2cccc3cnccc23)cc1` (racemic), for which the results for the IC50 at P2X purinoceptor 7 [1] and on P2X purinoceptor 7 [2] were 217 nM and 81 nM, respectively. With `CC(C)(C)OC(=O)N1CCC(CN2C(=O)C(Cc3ccc(OS(=O)(=O)c4cccc5cnccc45)cc3)N(Cc3cccc4cnccc34)C2=O)CC1` (racemic), the inhibition in assay [3] turned out to be 50%. Further, at P2X purinoceptor 7 [1], the IC50 was 12000 nM. Turning to `O=C1NC(=O)N(C2CCN(C(=O)C3CCCCC3)CC2)C1Cc1ccc(OS(=O)(=O)c2cccc3cnccc23)cc1` (racemic), the results for the 50% inhibitory concentration (IC50) on P2X purinoceptor 7 [1] and at P2X purinoceptor 7 [2] were 133 nM and 80 nM, respectively.
